ChEMBL document CHEMBL4261523, “PAIN-less identification and evaluation of small molecule inhibitors against protein tyrosine phosphatase 1B” (Medchemcomm, 2017)
Activity calls are given as the source filed them. The rule behind the calls is not given here.

How the values were obtained:
[1] = target: T1, Tyrosine-protein phosphatase non-receptor type 1 (Homo sapiens) (UniProt P18031); assay: (§1) Inhibition of PTP1B (1 to 298 residues) (unknown origin) using DifMUP as substrate preincubated for 30 mins followed by substrate addition and measured after 30 mins by fluorescence assay
T1 sequence (whole entry): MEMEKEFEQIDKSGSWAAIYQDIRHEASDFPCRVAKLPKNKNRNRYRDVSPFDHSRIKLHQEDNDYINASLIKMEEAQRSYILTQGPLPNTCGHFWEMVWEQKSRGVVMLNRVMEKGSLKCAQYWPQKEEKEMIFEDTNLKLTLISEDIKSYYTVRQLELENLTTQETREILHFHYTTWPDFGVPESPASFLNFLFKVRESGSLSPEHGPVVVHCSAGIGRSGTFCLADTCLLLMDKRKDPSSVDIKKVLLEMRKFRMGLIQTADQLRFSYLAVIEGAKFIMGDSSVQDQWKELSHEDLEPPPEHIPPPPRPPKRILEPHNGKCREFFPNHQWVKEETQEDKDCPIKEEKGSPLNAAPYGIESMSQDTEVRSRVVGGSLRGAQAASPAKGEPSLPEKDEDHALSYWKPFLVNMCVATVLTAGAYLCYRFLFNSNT
Outline: (§2)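 PTP1B catalytic domain (aa 1–298, 5 nM final) preincubated with compound (diluted in DMSO) 30 min at RT in the dark. DifMUP (30 μM final) added, 30 min at RT. Stopped with H2O2 (0.5% final), 30 min RT. Fluorescence read at Ex 360/Em 450 nm. Buffer: 50 mM citrate pH 6.0, 100 mM NaCl, 1 mM EDTA, 0.1 mM DTT, 0.01% Brij35.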

[2] = target: T2, Tyrosine-protein phosphatase non-receptor type 1 (Homo sapiens, UniProt P18031); assay: Competitive inhibition of PTP1B (1 to 298 residues) (unknown origin) using 30 uM DifMUP as substrate preincubated for 30 mins followed by substrate addition and measured after 30 mins by fluorescence assay; outline: as §2
T2 sequence (P18031 whole entry): T1 sequence (whole entry)

[3] = target: T2, Tyrosine-protein phosphatase non-receptor type 1; assay: Competitive inhibition of PTP1B (1 to 298 residues) (unknown origin) using 60 uM DifMUP as substrate preincubated for 30 mins followed by substrate addition and measured after 30 mins by fluorescence assay
Outline: (§3)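 PTP1B aa 1–298 (5 nM final) preincubated with compound 30 min at RT in the dark, then DifMUP added, 30 min at RT. Stopped with 0.5% final H2O2, 30 min. Fluorescence read at Ex 360/Em 450 nm. Buffer: citrate pH 6.0, NaCl, EDTA, DTT, Brij35.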

[4] = target: T2, Tyrosine-protein phosphatase non-receptor type 1; assay: as §1; outline: as §2
[5] = target: T2, Tyrosine-protein phosphatase non-receptor type 1; assay: Competitive inhibition of PTP1B (1 to 298 residues) (unknown origin) using 15 uM DifMUP as substrate preincubated for 30 mins followed by substrate addition and measured after 30 mins by fluorescence assay; outline: as §3
[6] = target: T1, Tyrosine-protein phosphatase non-receptor type 1 (Homo sapiens); assay: Reversible inhibition of PTP1B (1 to 298 residues) (unknown origin) using 10 fold excess DifMUP as substrate preincubated for 30 mins followed by substrate addition and measured after 30 mins by fluorescence assay
[7] = Effect on fluorescence read out during PTP1B enzymatic reaction compound treated post enzyme-substrate reaction and susequent H2O2-mediated enzyme deactivation
Outline: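 Read-out counter assay. PTP1B (aa 1–298) turned over DifMUP first, then the enzyme was deactivated with H2O2 and compound added. A drop in fluorescence (Ex 360/Em 450 nm) marks interference with the read-out. Concentration–response format.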

[8] = Intrinsic redox activity of compound after 60 mins in presence of resazurin/DTT
[9] = Self-aggregating behavior of compound at 32 to 500 uM by 1D-1H NMR method; type: physicochemical
Outline: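 Self-association check by 1D 1H NMR. Dilution series from 500 to 32 μM compound in 5 mM TRIS pH 7.4, 50 mM NaCl, 5% DMSO-d6. Concentration-dependent shifts of aromatic resonances were monitored.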

SMILES | inhibition [1] | IC50 [4] [µM] | Activity [7] | other results
Cc1c(C)c2c(c(C)c1O)CC[C@@](C)(CCC[C@H](C)CCC[C@H](C)CCCC(C)C)O2 | inactive | – | – | –
Cc1c(C)c2c(c(C)c1OC(=O)CCC(=O)O)CCC(C)(C)O2 | inactive | – | – | –
Cc1c(C)c2c(c(C)c1OC(=O)CCC(=O)O)CC[C@@](C)(CCC[C@H](C)CCC[C@H](C)CCCC(C)C)O2 [(+)-ALPHA-TOCOPHERYL SUCCINATE] | – | 20 | inactive | IC50 [2]: 39 µM; IC50 [3]: 45.6 µM; IC50 [5]: 25.1 µM; inhibition [6]: Active; Activity [8]: inactive
COc1cc2c(cc1OC)-c1cc3ccc(OC)c(OC)c3c[n+]1CC2 [PALMITINE] | – | 234 | Active | –
CC(=O)Oc1c(C)c(C)c2c(c1C)CC[C@@](C)(CCC[C@H](C)CCC[C@H](C)CCCC(C)C)O2 | inactive | – | – | –
COc1ccc2cc3[n+](cc2c1OC)CCc1cc2c(cc1-3)OCO2 [BERBERINE] | – | 67 | Active | Activity [9]: Active
CN(C)c1ccc2nc3ccc(=[N+](C)C)cc-3sc2c1 | Active | – | – | –
O=C(O)C(=O)Nc1sc2c(c1C(=O)O)CCNC2 | – | – | inactive | –
